Results: ChEMBL document CHEMBL1926651, “Design, synthesis, antiviral and cytostatic evaluation of novel isoxazolidine nucleotide analogues with a 1,2,3-triazole linker” (Eur J Med Chem, 2012)
Active and inactive are the calls of the source. The calls are words filed in the database; no cut-off is given here.

How the values were obtained:
[1] = tested on: Mammalian orthoreovirus 1; assay: Antiviral activity against Reovirus-1 infected in african green monkey Vero cells assessed as inhibition of viral plaque formation at 250 uM; assay type: functional, organism-based
Method in brief: (§1)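 Confluent host cell monolayers were inoculated with 100 CCID50 of virus in the presence of test compound at serial dilutions (250, 50, 10, … μM). Viral cytopathicity was scored once it reached completion in untreated virus-infected controls.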

[2] = tested on: Human alphaherpesvirus 1; assay: Antiviral activity against thymidine kinase-deficient acv-resistant Herpes simplex virus 1 KOS infected in human HEL cells assessed as inhibition of viral plaque formation at 250 uM; assay type: functional, organism-based
[3] = tested on: Feline coronavirus; assay: Antiviral activity against Feline coronavirus infected in CrFK cells assessed as inhibition of viral plaque formation at 250 uM; assay type: functional, organism-based; method in brief: as §1
[4] = tested on: Vesicular stomatitis virus; assay: Antiviral activity against Vesicular stomatitis virus infected in human Hela cells assessed as inhibition of viral plaque formation at 250 uM; assay type: functional, organism-based
[5] = tested on: Human immunodeficiency virus 1; assay: Antiviral activity against Human immunodeficiency virus 1 infected in human CEM cells assessed as inhibition of virus-induced giant cell formation after 4 days by microscopic analysis; assay type: functional, organism-based; details: CCRF-CEM
Method in brief: (§2)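 CEM cells at about 3 × 10⁵ cells/cm³ were infected with 100 CCID50/mL of HIV-1(IIIB) or HIV-2(ROD), then seeded into wells holding test compound dilutions. After 4 days at 37 °C, virus-induced giant cell formation was scored microscopically.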

[6] = tested on: Punta Toro virus; assay: Antiviral activity against Punta Toro virus infected in african green monkey Vero cells assessed as inhibition of viral plaque formation at 250 uM; assay type: functional, organism-based
[7] = tested on: Respiratory syncytial virus; assay: Antiviral activity against Respiratory syncytial virus infected in human HeLa cells assessed as inhibition of viral plaque formation at 250 uM; assay type: functional, organism-based; method in brief: as §1
[8] = tested on: Human alphaherpesvirus 3; assay: Antiviral activity against thymidine kinase-deficient Varicella Zoster virus 07/1 infected in human HEL cells assessed as inhibition of viral plaque formation at 250 uM; assay type: functional, organism-based
[9] = tested on: Human alphaherpesvirus 1; assay: Antiviral activity against Herpes simplex virus 1 KOS infected in human HEL cells assessed as inhibition of viral plaque formation at 250 uM; assay type: functional, organism-based; method in brief: as §1
[10] = tested on: Vesicular stomatitis virus; assay: Antiviral activity against Vesicular stomatitis virus infected in human HEL cells assessed as inhibition of viral plaque formation at 250 uM; assay type: functional, organism-based; method in brief: as §1
[11] = tested on: Sindbis virus; assay: Antiviral activity against Sindbis virus infected in african green monkey Vero cells assessed as inhibition of viral plaque formation at 250 uM; assay type: functional, organism-based; method in brief: as §1
[12] = tested on: Human betaherpesvirus 5; assay: Antiviral activity against Human cytomegalovirus Davis infected in human HEL cells assessed as inhibition of viral plaque formation at 250 uM; assay type: functional, organism-based
[13] = tested on: Coxsackievirus B4; assay: Antiviral activity against Coxsackievirus B4 infected in human HeLa cells assessed as inhibition of viral plaque formation at 250 uM; assay type: functional, organism-based; method in brief: as §1
[14] = tested on: Human respirovirus 3; assay: Antiviral activity against Parainfluenza-3 virus infected in african green monkey Vero cells assessed as inhibition of viral plaque formation at 250 uM; assay type: functional, organism-based; method in brief: as §1
[15] = tested on: Coxsackievirus B4; assay: Antiviral activity against Coxsackievirus B4 infected in african green monkey Vero cells assessed as inhibition of viral plaque formation at 250 uM; assay type: functional, organism-based; method in brief: as §1
[16] = tested on: Human betaherpesvirus 5; assay: Antiviral activity against Human cytomegalovirus AD169 infected in human HEL cells assessed as inhibition of viral plaque formation at 250 uM; assay type: functional, organism-based
[17] = tested on: Human alphaherpesvirus 2; assay: Antiviral activity against Herpes simplex virus 2 G infected in human HEL cells assessed as inhibition of viral plaque formation at 250 uM; assay type: functional, organism-based; details: strain G
[18] = tested on: Felid alphaherpesvirus 1; assay: Antiviral activity against Felid herpesvirus 1 infected in CrFK cells assessed as inhibition of viral plaque formation at 250 uM; assay type: functional, organism-based; method in brief: as §1
[19] = tested on: Vaccinia virus; assay: Antiviral activity against Vaccinia virus infected in human HEL cells assessed as inhibition of viral plaque formation at 250 uM; assay type: functional, organism-based; details: Orthopoxvirus vaccinia; method in brief: as §1
[20] = tested on: Human immunodeficiency virus 2; assay: Antiviral activity against Human immunodeficiency virus 2 infected in human CEM cells assessed as inhibition of virus-induced giant cell formation after 4 days by microscopic analysis; assay type: functional, organism-based; details: CCRF-CEM; method in brief: as §2
[21] = tested on: Human alphaherpesvirus 3; assay: Antiviral activity against thymidine kinase-positive Varicella Zoster virus Oka infected in human HEL cells assessed as inhibition of viral plaque formation at 250 uM; assay type: functional, cell-based; details: strain Oka vaccine
[22] = tested on: HEL; assay: Cytotoxicity against human HEL cells 3 days by coulter counting; assay type: functional; details: 72 h
Method in brief: (§3)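 Cells were suspended at 300,000–500,000 cells/mL and added 1:1 to compound dilutions. Incubation was at 37 °C, 2 days for L1210 and 3 days for CEM, HeLa and HEL. Cells were counted with a Coulter counter. CC50 is the concentration inhibiting cell proliferation by 50%.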

[23] = tested on: L1210; assay: Cytotoxicity against mouse L1210 cells 2 days by coulter counting; assay type: functional; details: L1210, 48 h; method in brief: as §3
[24] = tested on: CCRF-CEM; assay: Cytotoxicity against human CEM cells 3 days by coulter counting; assay type: functional; details: 72 h; method in brief: as §3
[25] = tested on: HeLa; assay: Cytotoxicity against human HeLa cells 3 days by coulter counting; assay type: functional; details: 72 h; method in brief: as §3

SMILES | Activity [1] | Activity [2] | Activity [3] | Activity [4] | Activity [5] | Activity [6] | Activity [7] | Activity [8] | Activity [9] | Activity [10] | Activity [11] | Activity [12] | Activity [13] | Activity [14] | Activity [15] | Activity [16] | Activity [17] | Activity [18] | Activity [19] | Activity [20] | further results
Nc1nc2c(ncn2COCCO)c(=O)[nH]1 | inactive | inactive | inactive | inactive | inactive | inactive | inactive | inactive | inactive | inactive | inactive | inactive | inactive | inactive | inactive | inactive | inactive | inactive | inactive | inactive | Activity [21]: inactive
NC(=O)c1ncn([C@@H]2O[C@H](CO)[C@@H](O)[C@H]2O)n1 | inactive | inactive | inactive | inactive | inactive | inactive | inactive | inactive | inactive | inactive | inactive | inactive | inactive | inactive | inactive | inactive | inactive | inactive | inactive | inactive | Activity [21]: inactive
Nc1ncnc2c1ncn2C[C@H](O)CO | inactive | inactive | inactive | inactive | inactive | inactive | inactive | inactive | inactive | inactive | inactive | inactive | inactive | inactive | inactive | inactive | inactive | inactive | inactive | inactive | Activity [21]: inactive
CCOP(=O)(OCC)[C@@H]1C[C@H](n2cc(Cn3ccc(NC(C)=O)nc3=O)nn2)ON1C (relative stereo) | inactive | inactive | inactive | inactive | inactive | inactive | inactive | inactive | inactive | inactive | inactive | inactive | inactive | inactive | inactive | inactive | inactive | inactive | inactive | inactive | CC50 [22]: > 100 µM; CC50 [23]: > 250 µM; CC50 [24]: > 250 µM; Activity [21]: inactive; CC50 [25]: > 250 µM
CCOP(=O)(OCC)[C@@H]1C[C@H](n2cc(Cn3ccc(=O)[nH]c3=O)nn2)ON1C (racemic) | inactive | inactive | inactive | inactive | inactive | inactive | inactive | inactive | inactive | inactive | inactive | inactive | inactive | inactive | inactive | inactive | inactive | inactive | inactive | inactive | CC50 [22]: > 100 µM; CC50 [23]: 235 µM; CC50 [24]: > 250 µM; Activity [21]: inactive; CC50 [25]: > 250 µM
Nc1nc2c(ncn2COC(CO)CO)c(=O)[nH]1 | inactive | inactive | inactive | inactive | inactive | inactive | inactive | inactive | inactive | inactive | inactive | inactive | inactive | inactive | inactive | inactive | inactive | inactive | inactive | inactive | Activity [21]: inactive
O=c1[nH]c(=O)n([C@H]2C[C@H](O)[C@@H](CO)O2)cc1/C=C/Br | inactive | inactive | inactive | inactive | inactive | inactive | inactive | inactive | inactive | inactive | inactive | inactive | inactive | inactive | inactive | inactive | inactive | inactive | inactive | inactive | Activity [21]: inactive
Nc1ccn(C[C@@H](CO)OCP(=O)(O)O)c(=O)n1 | inactive | inactive | inactive | inactive | inactive | inactive | inactive | inactive | inactive | inactive | inactive | inactive | inactive | inactive | inactive | inactive | inactive | inactive | inactive | inactive | Activity [21]: inactive
CCOC(=O)C1=C[C@@H](OC(CC)CC)[C@H](NC(C)=O)[C@@H](N)C1 | inactive | inactive | inactive | inactive | inactive | inactive | inactive | inactive | inactive | inactive | inactive | inactive | inactive | inactive | inactive | inactive | inactive | inactive | inactive | inactive | Activity [21]: inactive
